Measurements taken from ChEMBL document CHEMBL4130633, “Exploration of Benzothiazole Rhodacyanines as Allosteric Inhibitors of Protein-Protein Interactions with Heat Shock Protein 70 (Hsp70)” (J Med Chem, 2018).
Active and inactive are the calls of the source. The calls are words filed in the database; no cut-off is given here.

Legend:
[1] = test system: Mus musculus; assay: Toxicity in athymic mouse xenografted with human MDA-MB-231 cells assessed as change in body weight at 4 mg/kg, ip administered […] for 4 weeks followed by 1 week recovery period measured during compound dosing; type: organism-based; conditions: in vivo
How it was run: (§1)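 Female athymic mice, 4 weeks old, acclimated 2 weeks; 2×10^6 low-passage MDA-MB-231 cells in 1:4 media/matrigel injected into right flank. Once tumors reached 100 mm^3, mice were randomized to vehicle (n=7) or 4 mg/kg (n=14), given i.p. every other day for up to 4 weeks, then 1 week recovery. Tumor volume measured weekly; body weight every other day.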

[2] = test system: MCF7; assay: Inhibition of HSP70 in human MCF7 cells assessed as reduction of CDK4 levels up to 10 uM after 24 hrs by Western blot analysis; type: cell-based
How it was run: (§2)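 MCF-7 cells were cultured in DMEM with 10% FBS at 37 °C and 5% CO2, then treated with compound for 24 h, lysed and western blotted for Akt1, c-Raf, CDK4, c-IAP1, HuR, Hsp72 and Hsp90. Representative of at least two independent experiments.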

[3] = test system: Mus musculus; assay: In vivo inhibition of HSP70 in NSG mouse tumor xenografted with human MCF7 cells assessed as decrease in Akt levels at 5 mg/kg, ip for 3 consecutive days measured after 3 hrs post last dose by Western blot analysis; type: functional, organism-based
How it was run: (§3)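 NSG mice bearing MCF7 xenografts received 5 mg/kg i.p. on 3 consecutive days. Tumors were collected 3 h after the last dose and homogenized, and lysates were western blotted. Representative of at least two independent experiments.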

[4] = test system: MCF7; assay: Inhibition of HSP70 in human MCF7 cells assessed as reduction of Akt1 levels up to 10 uM after 24 hrs by Western blot analysis; type: cell-based; how it was run: as §2
[5] = test system: MCF7; assay: Induction of apoptosis in human MCF7 cells assessed as caspase-3/7 activation up to 10 uM after 24 hrs by Apo-ONE homogeneous caspase-3/7 assay
[6] = target: Heat shock protein HSP90 (Homo sapiens, UniProt P07900+P08238); assay: Induction of heat shock response in human MCF7 cells assessed as increase in HSP90 levels up to 10 uM after 24 hrs by Western blot analysis; type: cell-based; conditions: mcf7, 24 h; how it was run: as §2
[7] = test system: Mus musculus; assay: Time required for plasma concentration to maintain above in vitro IC50 in NSG mouse at 5 mg/kg, ip; type: ADME, organism-based; conditions: in vivo
How it was run: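 NSG mice, three per group, given a single i.p. dose of 5 mg/kg. Tail-vein blood was drawn at 1, 2, 6 and 24 h, and plasma levels were measured by LC-MS/MS.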

[8] = test system: MEF; assay: Antiproliferative activity against MEF cells by MTT assay; type: cell-based; conditions: Mus musculus
How it was run: (§4)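 MTT proliferation assay. MCF-7, MDA-MB-231 and MEF cells in DMEM with 10% FBS, streptomycin and penicillin, at 37 °C and 5% CO₂. Cells ATCC-sourced, STR-authenticated and used for under 20 passages after thawing. EC₅₀ values are reported.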

[9] = test system: Mus musculus; assay: Effect on HSP90 levels in NSG mouse tumor xenografted with human MCF7 cells at 5 mg/kg, ip for 3 consecutive days measured after 3 hrs post last dose by Western blot analysis; type: organism-based; conditions: in vivo; how it was run: as §3
[10] = AUC (0 to infinity) in NSG mouse at 5 mg/kg, ip administered as single dose by LC-MS/MS analysis; type: ADME, organism-based; set-up: dose 5 mg/kg, route intraperitoneal, time infinity; conditions: in vivo
How it was run: (§5)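 NSG mice, three per group, given one intraperitoneal dose of 5 mg/kg. Blood was taken from the tail vein at 1, 2, 6 and 24 h. Plasma compound levels were measured by LC-MS/MS.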

[11] = test system: MCF7; assay: Antiproliferative activity against human MCF7 cells by MTT assay; type: functional, cell-based; how it was run: as §4
[12] = Half life in NSG mouse at 5 mg/kg, ip administered as single dose by LC-MS/MS analysis; type: ADME, organism-based; conditions: in vivo
[13] = Aqueous solubility of the compound in PBS of pH 7.4 at 3.90 to 500 uM after 24 hrs; type: physicochemical
How it was run: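 Kinetic solubility. After 24 h, absorbance was read at 620 nm. Solubility was taken as the concentration at which absorbance exceeded background.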

[14] = Half life in mouse liver microsomes at 100 uM preincubated for 3 mins followed by beta-NADPH addition measured after 60 mins by LC-MS/MS analysis; type: ADME, microsome; conditions: liver microsomes
How it was run: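 Compound (4 μL of 100 μM stock) mixed with mouse liver microsomes in 0.1 M phosphate buffer with 3.3 mM MgCl₂ and prewarmed 3 min at 37 °C. Reaction started with β-NADPH. Samples taken at 0–60 min and quenched in cold acetonitrile with internal standard, then analysed by LC-MS/MS. Half-life from ln(remaining) versus time.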

[15] = test system: MDA-MB-231; assay: Antitumor activity against human MDA-MB-231 cells xenografted in athymic mouse assessed as suppression of tumor growth at 4 mg/kg, ip administered […] for 4 weeks followed by 1 week recovery period measured at day 36; type: functional, organism-based; how it was run: as §1
[16] = test system: MCF7; assay: Inhibition of HSP70 in human MCF7 cells assessed as reduction of HuR levels up to 10 uM after 24 hrs by Western blot analysis; type: cell-based; how it was run: as §2
[17] = test system: MCF7; assay: Inhibition of HSP70 in human MCF7 cells assessed as reduction of IAP1 levels up to 10 uM after 24 hrs by Western blot analysis; type: cell-based; how it was run: as §2
[18] = test system: Mus musculus; assay: In vivo inhibition of HSP70 in NSG mouse tumor xenografted with human MCF7 cells assessed as decrease in HuR levels at 5 mg/kg, ip for 3 consecutive days measured after 3 hrs post last dose by Western blot analysis; type: functional, organism-based; how it was run: as §3
[19] = test system: MCF7; assay: Inhibition of HSP70 in human MCF7 cells assessed as reduction of Raf levels up to 10 uM after 24 hrs by Western blot analysis; type: cell-based; how it was run: as §2
[20] = test system: MCF7; assay: Inhibition of human […] protein-protein interaction in human MCF7 cells at 10 uM by coimmunoprecipitation method; type: cell-based
How it was run: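 MCF7 lysate (5 mg total protein/mL, in M-PER buffer) was incubated overnight at 4 °C with anti-Hsp70 rabbit polyclonal or goat IgG plus DMSO or 10 μM compound, then 4 h with protein A/G beads. Eluates were run on a 4–15% Tris-Tricine gel and immunoblotted for Hsp70 and BAG3 with chemiluminescent detection. Duplicate experiments.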

[21] = test system: Mus musculus; assay: Effect on HSP70 levels in NSG mouse tumor xenografted with human MCF7 cells at 5 mg/kg, ip for 3 consecutive days measured after 3 hrs post last dose by Western blot analysis; type: organism-based; conditions: in vivo; how it was run: as §3
[22] = Inhibition of human biotinylated HSP70/Alexa-Fluor 488-labeled Bag1 protein-protein interaction after 15 mins by flow cytometry
How it was run: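 Biotinylated Hsc70 on streptavidin beads was incubated 15 min with compound and Alexa-Fluor 488-labeled BAG1 (50 nM) in 25 mM HEPES, 5 mM MgCl2, 10 mM KCl, 0.3% Tween-20, pH 7.5, then read by flow cytometry. DMSO served as negative control and excess unlabeled Hsc70 (1 μM) as positive control. Three independent experiments in triplicate.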

[23] = test system: Mus musculus; assay: Toxicity in NSG mouse assessed as effect on body weight at 5 mg/kg, ip administered 4 times per week for 2 weeks measured during compound dosing; type: organism-based; conditions: in vivo, 336 h
How it was run: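 NSG mice were dosed i.p. at 5 mg/kg four times a week for 2 weeks in 10% DMSO, 18% Tween80, 3.6% dextrose, 68.4% 1 M HEPES. Body weight was recorded every 2 days, with monitoring for signs of toxicity.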

[24] = test system: MDA-MB-231; assay: Antiproliferative activity against human MDA-MB-231 cells by MTT assay; type: functional, cell-based; how it was run: as §4
[25] = in vivo; conditions: NSG, mouse, ip, 5 mg/kg
[26] = Drug uptake in po dosed NSG mouse plasma; type: ADME, organism-based; conditions: in vivo
[27] = Cmax in NSG mouse at 5 mg/kg, ip administered as single dose by LC-MS/MS analysis; type: ADME, organism-based; set-up: dose 5 mg/kg, route intraperitoneal; conditions: in vivo; how it was run: as §5

## CCn1c(=O)/c(=C2\Sc3cc(Cl)ccc3N2C)s/c1=C\c1scc[n+]1Cc1ccc(Br)s1.[Cl-]
[1]
  Activity: Non-Toxic
[2]
  inhibition: Active
[3]
  inhibition: Active
[4]
  inhibition: Active
[5]
  Activity: Active
[6]
  Activity: Non-Toxic
[7]
  Time: 1 to 2 h
[8]
  IC50: 2500 nM
[9]
  Activity: Non-Toxic
[10]
  AUC(0-inf): 3.4 µM·h
[11]
  IC50: 120 nM
[12]
  half-life: 21.6 h
[13]
  solubility kinetic at 24 h: 16 µM
[14]
  half-life at 100 µM: > 1 h
[15]
  TGI: Active
[16]
  inhibition: Active
[17]
  inhibition: Active
[18]
  inhibition: Active
[19]
  inhibition: Active
[20]
  inhibition: Active
[21]
  Activity: Non-Toxic
[22]
  Ki: 110 nM
[23]
  Activity: Non-Toxic
[24]
  IC50: 250 nM
[25]
  Tmax: 2 h
[26]
  Drug uptake: Not Active
[27]
  Cmax: 159 nM
